Rpn11 inh = inhibitors of human proteasome Rpn11; human 26S proteasome, Ub4-pepOG fluorescence polarization; 20S core pre-blocked with epoxomicin; inhibition, % at 20 µM; actives 0.59% (n = 360,000); AID 588493;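 active means inhibition at 20 µM, scaled to each plate's controls, above about 33%, limit read from the data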
UCH37 inh = human UCH37 deubiquitinating enzyme inhibition | actives 0.33% (n = 330,000) | inhibition, % (no concentration beside the values) | purified proteasome/UCH37, Ub-AMC cleavage fluorescence;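 active means mean inhibition over replicate wells above about 20%, limit read from the data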;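 further: 0% = compound-free wells with enzyme and 100% = wells lacking proteasome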
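Schedule: 30 min plus 25 min, room temperature / Material: human UCH37 within purified proteasomes / Technique: AMC fluorescence intensity at 355/460 nm / Buffer or medium: pH 7.4 Tris-HCl (50 mM) with ovalbumin, ATP-MgCl2, DTT / Controls: wells without proteasome as full block, compound-free enzyme plus substrate as uninhibited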
PLCg1 inh = inhibitors of human phospholipase C gamma1; P19174; purified PLC-gamma1, fluorogenic substrate, fluorescence; inhibition, % at 12.2 µM; actives 0.84% (n = 370,000); in the data active means inhibition above about 9.5%
PLC-beta3 inh = blocks human PLC-beta3 enzyme activity. actives 0.18% (n = 370,000). Purified PLC-beta3, fluorogenic substrate, fluorescence. AID 720704. inhibition, % at 12.2 µM;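 further: 0% = median of compound wells on plate and 100% = full blocker control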
Target sequence (Q01970 whole entry, looked up): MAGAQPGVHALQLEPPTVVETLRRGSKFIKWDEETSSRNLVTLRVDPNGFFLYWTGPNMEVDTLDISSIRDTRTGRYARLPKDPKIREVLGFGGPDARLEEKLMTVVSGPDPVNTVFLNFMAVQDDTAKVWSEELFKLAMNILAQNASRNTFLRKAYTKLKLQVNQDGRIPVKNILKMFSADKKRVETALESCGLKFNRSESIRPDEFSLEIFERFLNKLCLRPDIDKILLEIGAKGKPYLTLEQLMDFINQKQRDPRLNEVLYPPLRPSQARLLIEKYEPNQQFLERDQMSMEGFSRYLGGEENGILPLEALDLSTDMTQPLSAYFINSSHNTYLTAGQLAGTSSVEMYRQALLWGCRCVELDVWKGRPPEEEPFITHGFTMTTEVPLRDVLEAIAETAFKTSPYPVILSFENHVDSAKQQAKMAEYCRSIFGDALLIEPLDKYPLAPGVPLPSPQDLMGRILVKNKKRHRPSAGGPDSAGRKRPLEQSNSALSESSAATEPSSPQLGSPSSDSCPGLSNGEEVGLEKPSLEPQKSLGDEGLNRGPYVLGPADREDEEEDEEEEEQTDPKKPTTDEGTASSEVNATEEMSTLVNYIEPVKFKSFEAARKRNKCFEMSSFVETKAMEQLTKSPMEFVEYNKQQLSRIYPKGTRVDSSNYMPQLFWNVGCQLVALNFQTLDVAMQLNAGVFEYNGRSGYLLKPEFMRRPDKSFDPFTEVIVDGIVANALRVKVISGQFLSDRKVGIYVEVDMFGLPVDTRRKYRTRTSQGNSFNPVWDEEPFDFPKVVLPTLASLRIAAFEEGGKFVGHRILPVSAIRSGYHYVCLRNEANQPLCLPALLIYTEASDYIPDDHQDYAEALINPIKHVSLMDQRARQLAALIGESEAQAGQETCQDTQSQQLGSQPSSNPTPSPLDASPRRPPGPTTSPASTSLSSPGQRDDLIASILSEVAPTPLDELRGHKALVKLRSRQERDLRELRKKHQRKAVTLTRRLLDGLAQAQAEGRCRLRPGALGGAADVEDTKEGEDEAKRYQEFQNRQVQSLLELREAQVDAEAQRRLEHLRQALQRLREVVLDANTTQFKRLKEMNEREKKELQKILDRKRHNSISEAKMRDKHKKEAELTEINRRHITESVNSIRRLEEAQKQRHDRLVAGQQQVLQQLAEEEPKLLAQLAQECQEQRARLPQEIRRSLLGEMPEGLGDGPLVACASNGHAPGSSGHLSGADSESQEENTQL
PLCgamma1 ctr = PLC-gamma1 inhibition, counter-screen for PLC-beta3 hits; shares compounds with PLCg1 inh; actives 3.1% (n = 3,300); purified PLC-gamma1, fluorogenic substrate, fluorescence; inhibition, % at 12.3 µM; in the data active means inhibition above about 9.5%
PLCbeta3 conf = human PLC-beta3 inhibition, confirmation; actives 1% (n = 3,300); AID 743261; purified PLC-beta3, fluorogenic substrate fluorescence; shares compounds with PLCg1 inh; inhibition, % at 12.3 µM
* marks the source's active call; other numbers are inactive results; nt = not tested or not shown. In the library only some 1.7% were active in any assay of this set; here they are far more common. Unless noted, no stated cut-off is given here; in the data, active means inhibition above about 11%; inactive means the rest.

SMILES	Rpn11 inh	UCH37 inh	PLCg1 inh	PLC-beta3 inh	PLCgamma1 ctr	PLCbeta3 conf
O=c1cc(-c2c(F)c(F)c(F)c(F)c2F)oc2ccccc12	1	5	-3	-5	nt	nt
S=C(Nc1ccccc1)c1ccccn1	1	1	11*	12*	-4	0
Cc1ccc(S(=O)(=O)N2CCCC2CNC(=O)c2ccccc2)cc1 (stereo not drawn)	3	5	0	-8	nt	nt
COc1cc(C(=O)ON=C2C=C(C)C(=O)C=C2C)cc(OC)c1OC	nt	4	nt	nt	nt	nt
COc1cc(CNc2ncnc3c2ncn3[C@H]2CN(Cc3cccc(C(F)(F)F)c3)C[C@@H](CO)O2)cc(OC)c1OC	3	nt	9.6*	3	-2	2
COc1ccc(NC(=O)N(C)C[C@H]2Oc3c(NC(=O)NC(C)C)cccc3C(=O)N([C@H](C)CO)C[C@@H]2C)cc1	-8	2	3	11*	-8	-2
O=C(CC1Sc2ccccc2NC1=O)Nc1cccc(C(=O)O)c1 (stereo not drawn)	-13	5	12*	10	4	2
O=C(Nc1ccc(Cl)cc1)N[C@@H]1c2c(ccc3ccccc23)OC[C@@H]1CO	-4	4	0	1	nt	nt
Cc1ccc(S(=O)(=O)N2CCCCC2)cc1C(=O)Nc1ccc(N2CCOCC2)cc1	-1	1	12*	2	-6	-4
O=C(Nc1ccc(F)cc1)Nc1cccnc1Cl	-9	1	13*	-3	-9	-2
COc1ccc(C=NNC(=O)c2cc(-c3cccc(C)c3)nc3ccccc23)cc1O	nt	3	nt	nt	nt	nt
CCc1ccc(C(=O)NNC(=O)c2ccc(OCC(=O)N3CCOCC3)c(OC)c2)cc1	2	4	13*	-2	0	0
COc1ccccc1-c1cc(C(=O)NC(C)C)no1	-3	0	-6	-6	nt	nt
CC(=NNC(=O)CSc1nc2ccccc2c(=O)n1-c1ccccc1C)c1cccs1	nt	7	nt	nt	nt	nt
Cc1ccc(CN2CCN(N=Cc3cc(Br)cc(Br)c3O)CC2)cc1	nt	5	nt	nt	nt	nt
CCOCCn1c(CN2CCN(CCO)CC2)nc2c1c(=O)n(C)c(=O)n2C	0	2	11*	0	0	-3
CC1CCCN(c2nc3nonc3nc2Nc2ccccc2F)C1 (stereo not drawn)	1	1	-2	-6	nt	nt
O=C(NCc1cccs1)c1cc2c(s1)CCCC2	0	1	11*	7	0	5
O=[N+]([O-])c1cccc(C=NNc2nc(C(Cl)(Cl)Cl)nc3ccccc23)c1	nt	5	nt	nt	nt	nt
COc1ccc(C(=O)NCC(=O)OCC(=O)c2ccc(Cl)cc2)cc1OC	-5	-5	-1	-6	nt	nt
CCCOP(=O)(c1ccc(N(C)C)cc1)C(O)c1ccccc1OC (stereo not drawn)	1	3	10*	5	-1	1
CC1(C(=O)NC2CCCCCCC2)CCC(=O)N1Cc1cccnc1 (stereo not drawn)	0	3	13*	4	0	-2
Cc1cc(C(F)F)n2nc(C(=O)Nc3cccc(S(=O)(=O)N4CCOCC4)c3)nc2n1	4	0	-5	-7	nt	nt
CC(=O)NC(CCS(C)(=O)=O)C(=O)Nc1cc(C)on1 (stereo not drawn)	4	3	10*	5	-37	1
COc1ccc(C=NNC(=O)c2ccncc2)c(OC)c1	nt	13	nt	nt	nt	nt
SMILES	Rpn11 inh	UCH37 inh	PLCg1 inh	PLC-beta3 inh	PLCgamma1 ctr	PLCbeta3 conf
CCNC(=S)N1CCN(c2ccccc2OCC)CC1	-14	0	2	2	nt	nt
O=C(NCC(=O)N(c1cccnc1)C(C(=O)NC1CCCC1)c1ccccc1)c1ccco1 (stereo not drawn)	4	2	-1	4	nt	nt
COc1cccc(/C=C2\Oc3cc(OCC(=O)N4CCC[C@H]4C(=O)O)ccc3C2=O)c1	2	6	-345	-461	nt	nt
CCCC1/C(=N/O)CC(c2ccccc2)NC1c1ccccc1 (stereo not drawn)	1	nt	10*	10	4	4
Cc1ccc(C(=O)NN=CC2=Cc3ccccc3OC2C)cc1 (stereo not drawn)	nt	-12	nt	nt	nt	nt
CC1=CC(=O)C(C(C)C)=CC1=NC(=O)c1ccc(C)cc1	4	2	11*	11*	0	2
Cn1cnnc1SCC(=O)n1c2ccccc2c2ccccc21	-2	7	14*	8	-10	-6
NC(=O)CSc1nc2c(sc(=S)n2-c2ccccc2)c(=O)[nH]1	-5	11	10*	-1	-3	1
CC(C)(C)OC(=O)CNC(=O)c1[nH]cnc1C(=O)Nc1ccc(CNC(=O)OC(C)(C)C)cc1	7	-1	7	13*	-1	-2
CC(=NNC(=O)c1cc(O)ccc1O)c1cccc(NC(=O)c2cccc(Cl)c2)c1	nt	6	nt	nt	nt	nt
CC(c1nnc(SCn2nnc3ccccc3c2=O)n1-c1ccc(Cl)cc1)N(C)C (stereo not drawn)	-1	1	3	12*	-3	2
O=C(N/N=C/c1cccc([N+](=O)[O-])c1)c1cccc(Br)c1	3	nt	-8	-1	nt	nt
CC(=O)N1CCc2cc(S(=O)(=O)NC(C(=O)Nc3ccc4c(c3)OCCO4)C(C)C)ccc21 (stereo not drawn)	-4	4	11*	3	3	5
CN1CC=C(c2ccc(C(F)(F)F)cc2)N(c2ccccc2)C1=O	nt	nt	1	-3	nt	nt
C/C(C=NNC(=O)CN1CCN(Cc2ccc(Cl)cc2)CC1)=C\c1ccco1	nt	8	nt	nt	nt	nt
Cc1cnn(Cc2ccccc2)c1N	-1	0	10*	7	-9	-4
FC(F)(F)c1ccccc1N/N=C/c1cccnc1	3	nt	10*	-3	1	-2
CCCOc1cccc(/C=N/NC(=O)c2csc(C)c2C)c1	-1	nt	11*	5	-4	-2
COc1cc(NC(=O)Nc2cccc3cccnc23)cc(OC)c1OC	0	7	15*	2	-5	-2
Cc1cccc(NC(=O)C2CC(=O)N/C(=N/N=Cc3ccco3)S2)c1 (stereo not drawn)	nt	0	nt	nt	nt	nt
CC(=NNc1cccc([N+](=O)[O-])c1)c1cc2ccccc2o1	nt	5	nt	nt	nt	nt
C=CCOc1ccc(/C(O)=C2/C(=O)C(=O)N(CCCN3CCOCC3)C2c2ccc(OC)cc2)cc1 (stereo not drawn)	3	13	-2	-2	nt	nt
CCC(C=NNc1ccc(S(=O)(=O)N2CCCC2)cc1[N+](=O)[O-])CC	nt	6	nt	nt	nt	nt
c1csc(CNCCN2CCOCC2)c1	2	1	12*	1	-6	-3
Oc1cc(O)c(CN2CCOCC2)cc1CN1CCOCC1	-2	2	-2	-6	nt	nt
Cc1ccc2nc(Nc3ccccc3)c(C=NO)c(=O)n2c1	nt	2	nt	nt	nt	nt
CC(=O)Nc1ccc(S(=O)(=O)NCC(=O)OCC(=O)N2CCc3ccccc32)cc1	-5	6	13*	1	-9	-6
O=C(Nc1ccccc1Cl)c1cc(C2CCCN(C(=O)CCc3ccccc3)C2)on1 (stereo not drawn)	0	nt	9.8*	3	-1	0
Cc1ccc(NC(=O)CSc2ccccc2)cc1S(=O)(=O)N1CCOCC1	6	-3	12*	-2	-32	-3

Source: PubChem BioAssay (several laboratories)
